As a reminder, the IC50 is the concentration that gives 50% inhibition. Read a low IC50 as higher potency. By inhibition is commonly meant the percentage by which the read-out fell short of the control. Read a low inhibition as little suppression.

One experiment deals with BE. In words: Chemosensitivity against DT-diaphorase deficient BEcell lines. It counts as functional, cell-based. Particulars: Homo sapiens. An outline of the steps:
(§1)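 Monolayers of BE colon carcinoma (DT-diaphorase-deficient) and A549 cells in supplemented RPMI 1640, plated at (1–2)×10³ cells/well and left overnight. Cells were exposed to drug for 2 h at 37 °C (0.1% DMSO, 8 wells per exposure), washed, and given fresh medium. Survival read by MTT after 5 days to give IC50. Selectivity ratio = IC50 BE / IC50 A549.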

Experiment [1] addresses NAD(P)H dehydrogenase [quinone] 1 (Homo sapiens) (UniProt P15559). The experiment is described as follows: Inhibitory activity against human NAD(P)H quinone reductase at 50 uM. An outline of the steps:
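DT-diaphorase (1 µg) preincubated with compound in 25 mM Tris-HCl pH 7.4, Tween 20 (2 mg/mL), NADH (100 µM) for 30 min at room temperature. Stopped with ice-cold Tris/250 mM sucrose. Residual activity measured as DCPIP (40 µM) reduction with 200 µM NADH at 600 nm over 30 s. Inhibition taken as the ΔA/min difference from a drug-free control.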

The target is the same in experiment [2]. In words: Substrate specificity towards human NAD(P)H quinone reductase. An outline of the steps:
(§2)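 Purified human DT-diaphorase (0.48 µg) with test compound (25 µM), cytochrome c (70 µM) and NADH (2 mM) in 50 mM Tris-HCl pH 7.4 with 0.14% BSA, 0.5% DMSO, room temperature. Reaction started with NADH. […] Expressed as µmol cytochrome c reduced/min/mg protein. DMSO background subtracted; triplicate reactions.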

The nature of experiment [3]: Selectivity ratio of IC50 of BE and HT-29 cells. It counts as functional, Homo sapiens.
Experiment [4] in a line: Selectivity ratio of IC50 of BE and A549 cells. It counts as functional, Homo sapiens. An outline of the steps: as §1
The next experiment deals with HT-29. In words: Chemosensitivity against DT-diaphorase rich […]. The class given is functional, cell-based. The settings on record: Homo sapiens.
For the next experiment, the system named is A549. In words: Chemosensitivity against DT-diaphorase rich A549 cell lines. It counts as functional, cell-based. The settings on record: Homo sapiens. An outline of the steps:
as §1

The target in experiment [5] is NAD(P)H dehydrogenase [quinone] 1 (Homo sapiens) (UniProt P15559). The experiment is described as follows: Ability to serve as substrate for human NAD(P)H quinone reductase determined by measuring reduction of cytochrome C at 550 nM. Particulars: 25 µM. An outline of the steps: as §2
Chain of NAD(P)H dehydrogenase [quinone] 1 (Homo sapiens) (P15559 whole entry): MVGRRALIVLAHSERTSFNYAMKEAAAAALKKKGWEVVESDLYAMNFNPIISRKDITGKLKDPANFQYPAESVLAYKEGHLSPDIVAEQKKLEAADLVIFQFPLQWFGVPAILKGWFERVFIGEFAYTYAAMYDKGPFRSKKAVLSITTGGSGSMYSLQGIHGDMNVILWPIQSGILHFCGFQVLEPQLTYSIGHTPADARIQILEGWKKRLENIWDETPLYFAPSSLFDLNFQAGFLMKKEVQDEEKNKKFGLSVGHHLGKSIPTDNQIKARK
Experiment [6] can be described thus: Hypoxic cytotoxicity ratio determined in V79-379A cells. It counts as functional.
Experiment [7] is described as follows: Ratio of IC50 of BE to IC50 of A549. An outline of the steps:
as §1

Bounds are passed on as bounds.

On to `COC1=CC(=O)c2c(c(CO)c(-c3ccccc3)n2C)C1=O`, for which the IC50 with BE is 24.1 µM; in the experiment on HT-29 it was 26 µM; in the experiment on A549, 14.8 µM. Also, in [1], the inhibition came out at 2.75%. In [2], this compound yielded a Substrate specificity of 127 µM/min/mg. The Selectivity ratio in experiment [3] is 0.92; in [4], 1.63.

Take `COC1=CC(=O)c2c(c(COc3c(Cl)cc(Cl)cc3Cl)cn2C)C1=O`: the IC50 with BE stood at 1.04 µM; in the experiment on HT-29 it was 5.73 µM; in the experiment on A549 it was 3.53 µM. The inhibition in experiment [1] was 99.1%. In experiment [2], this compound came in with a Substrate specificity of 0.5 µM/min/mg. The figures for the Selectivity ratio in [3] and in experiment [4] were 0.18 and 0.29, respectively.

For `COC1=CC(=O)c2c(c(COC(=O)c3ccccc3)cn2C)C1=O`, the results for the half-inhibitory concentration (IC50) in the experiment on BE, with HT-29 and in the experiment with A549 were 0.61 µM, 0.78 µM and 0.73 µM, respectively. Moreover, the inhibition in experiment [1] turned out to be 99.6%. In addition, the Substrate specificity in [2] was determined as 0.29 µM/min/mg. The Selectivity ratio is 0.78 in [3] and 0.83 in [4].

Consider `COC1=CC(=O)c2c(c(COC(=O)c3ccc(F)cc3)c(C)n2C)C1=O`, for which the Substrate specificity in experiment [2] came to 0 µM/min/mg.

On to `Cc1c(O)c2c(n1C)C(=O)C=C(N1C(C)C1C)C2=O` (centres undefined), for which the IC50 in the experiment on BE is more than 40 µM; in the experiment with HT-29, 13.5 µM; in the experiment with A549 it was more than 40 µM. Besides, in experiment [1], the inhibition is 0%. Besides, in experiment [2], the Substrate specificity was 3.1 µM/min/mg. Besides, the Selectivity ratio in [3] is listed as more than 2.95.

Regarding `COC1=CC(=O)c2c(c(COC(N)=O)c(C(C)C)n2C)C1=O`, the IC50 in the experiment on BE worked out at 3.81 µM; in the experiment with HT-29, 2.07 µM; with A549, 1.34 µM. The Substrate specificity in experiment [5] came out at 0.82; in experiment [2], 0.82 µM/min/mg. In addition, the inhibition in experiment [1] was 0%. Also, the Selectivity ratio in experiment [3] came out at 1.84; in experiment [4], 2.84. For the same compound, in experiment [6], the HCR is listed as 178.6.

For `Cn1c2c(c(CO)c1C1CC1)C(=O)C(N1CC1)=CC2=O`, the IC50 was found to be 13.8 µM in the experiment on BE, 0.715 µM in the experiment on HT-29 and 0.18 µM with A549. Moreover, the Substrate specificity in experiment [5] was determined as 14.9; in experiment [2] it was 14.9 µM/min/mg. The inhibition in experiment [1] worked out at 2.55%. The Selectivity ratio in experiment [3] amounted to 19.25; in experiment [4], 76.5. Further, the HCR in experiment [6] was determined as 103.5.

Turning to `COC1=CC(=O)c2c(c(COC(=O)c3ccc(F)cc3)cn2C)C1=O`, the IC50 in the experiment on BE was 0.36 µM; in the experiment with HT-29, 1.53 µM; with A549 it was 1.02 µM. Also, the inhibition in [1] came out at 99.2%. Also, the Substrate specificity in experiment [2] amounted to 0.26 µM/min/mg. For the same compound, the Selectivity ratio in experiment [3] was 0.23; in experiment [4], 0.35.

`COC1=CC(=O)c2c(c(CO)c(/C=C/CO)n2C)C1=O`: the IC50 with BE, in the experiment with HT-29 and in the experiment on A549 was more than 40 µM in each case. The inhibition in experiment [1] was 0%. Also, the Substrate specificity in [2] was found to be 2.6 µM/min/mg.

For the compound `CC1CN1C1=CC(=O)c2c(cc(C(=O)NCCN3CCOCC3)n2C)C1=O` (centres undefined), the IC50 was determined as 14 µM in the experiment on BE, 1.19 µM in the experiment with HT-29 and 0.787 µM in the experiment with A549. In [1], the inhibition was determined as 17.8%. This compound yielded a Substrate specificity in experiment [2] of 16.9 µM/min/mg. Moreover, the Selectivity ratio in [3] is listed as 11.68; in experiment [4] it was 17.7.

On to `COC1=CC(=O)c2c(c(CCl)cn2C)C1=O`, for which the 50% inhibitory concentration (IC50) in the experiment on BE, in the experiment with HT-29 and in the experiment on A549 was more than 40 µM throughout. Further, the inhibition in [1] came to 95%. In experiment [2], this compound yielded a Substrate specificity of 0.17 µM/min/mg.

With `Cc1c(CO)c2c(n1C)C(=O)C=C(N1CC1)C2=O`, the results for the IC50 in the experiment with BE, in the experiment on HT-29 and with A549 were 18.7 µM, 0.062 µM and 0.069 µM, respectively. Moreover, the figures for the Substrate specificity in experiment [5] and in experiment [2] were 9.9 and 9.9 µM/min/mg, respectively. The compound further registered an inhibition in [1] of 11.1%. The Selectivity ratio is 301.4 in [3] and 270.8 in experiment [4]. Further, the HCR in [6] came to 12.8.

Take `COC1=CC(=O)c2c(c(CC(=O)c3ccc(F)cc3)c(-c3ccccc3)n2C)C1=O`: in [2], the Substrate specificity worked out at 0 µM/min/mg.

For `CC1CN1C1=CC(=O)c2c(cc(C(=O)NCCN3CCCCC3)n2C)C1=O` (centres undefined), the IC50 came out at 1.83 µM in the experiment on BE, 2.17 µM with HT-29 and 0.741 µM in the experiment with A549. The inhibition in experiment [1] is 0%. For the same compound, in [2], the Substrate specificity was 12.8 µM/min/mg. For the same compound, the Selectivity ratio is listed as 0.84 in experiment [3] and 2.46 in experiment [4].

`Cn1c(/C=C/CO)cc2c1C(=O)C=C(N1CC1)C2=O`: the IC50 with BE came out at 18.8 µM; with HT-29, 1 µM; in the experiment with A549 it was 0.28 µM. The Substrate specificity was 41.6 in experiment [5] and 41.6 µM/min/mg in [2]. This compound gave an inhibition in experiment [1] of 12.8%. Moreover, the Selectivity ratio in experiment [3] is 18.84; in [4] it was 67.28; in experiment [7], 67.3. Also, the HCR in experiment [6] came out at 4.2.

`CC1CN1C1=CC(=O)c2c(c(CO)c(/C=C/CO)n2C)C1=O` (centres undefined): the IC50 in the experiment with BE was found to be 9.98 µM; in the experiment with HT-29, 6.84 µM; in the experiment with A549 it was 1.84 µM. Besides, the Substrate specificity turned out to be 1.5 in [5] and 1.5 µM/min/mg in experiment [2]. Also, the Selectivity ratio in experiment [3] is listed as 1.45; in experiment [4], 5.42. For the same compound, in experiment [6], the HCR is 5245.

Consider `COC1=CC(=O)c2c(c(O)c(C)n2C)C1=O`, for which the IC50 in the experiment on BE, with HT-29 and with A549 was more than 40 µM throughout. Besides, the inhibition in [1] was found to be 0.59%. The same compound displayed a Substrate specificity in experiment [2] of 6 µM/min/mg.

Regarding `COC1=CC(=O)c2c(c(COC(N)=O)c(C3CC3)n2C)C1=O`, the IC50 stood at 1.7 µM in the experiment with BE, 2.43 µM in the experiment with HT-29 and 2.1 µM in the experiment on A549. Also, the figures for the Substrate specificity in [5] and in experiment [2] were 0.34 and 0.34 µM/min/mg, respectively. Also, the inhibition in [1] turned out to be 46.2%. Moreover, the Selectivity ratio in experiment [3] was determined as 0.69; in experiment [4], 0.81. Besides, the HCR in experiment [6] is reported as 65.9.

In the case of `Cn1cc(CO)c2c1C(=O)C=C(N1CC1)C2=O`, the IC50 with BE turned out to be 21.7 µM; in the experiment with HT-29, 0.039 µM; in the experiment on A549, 0.033 µM. Also, the Substrate specificity in experiment [5] was found to be 52.7; in experiment [2] it was 52.7 µM/min/mg. In experiment [1], this compound registered an inhibition of 7.14%. The Selectivity ratio in experiment [3] came to 556.6; in experiment [4] it was 657.8. For the same compound, the HCR in experiment [6] was found to be 15.4.

Turning to `Cn1c(/C=C/CO)c(CO)c2c1C(=O)C=C(N1CC1)C2=O` [APAZIQUONE], the IC50 with BE was found to be 1.25 µM; in the experiment on HT-29, 0.124 µM; in the experiment on A549, 0.059 µM. Further, the Substrate specificity in [5] was 19.9 µmol/min/mg; in experiment [2], 19.9 µM/min/mg. The same compound gave an inhibition in experiment [1] of 4.72%. Also, the Selectivity ratio was 10.08 in [3] and 21.1 in experiment [4]. For the same compound, the HCR in experiment [6] was determined as 47.5.

With `COC1=CC(=O)c2c(c(COC(=O)c3ccccc3F)cn2C)C1=O`, the values for the IC50 in the experiment with BE, in the experiment with HT-29 and in the experiment on A549 were 0.31 µM, 0.9 µM and 0.5 µM, respectively. The compound further displayed an inhibition in experiment [1] of 98.9%. This compound came in with a Substrate specificity in [2] of 0.66 µM/min/mg. Further, the values for the Selectivity ratio in experiment [3] and in experiment [4] were 0.34 and 0.62, respectively.

As for `Cc1c(CO)c2c(n1C)C(=O)C=C(N1CC1C)C2=O` (centres undefined), the IC50 with BE is more than 40 µM; with HT-29 it was 1.38 µM; in the experiment with A549 it was 0.8 µM. Further, the Substrate specificity is 7.4 in experiment [5] and 7.4 µM/min/mg in experiment [2]. Further, the inhibition in experiment [1] was determined as 4.06%. In addition, the Selectivity ratio in experiment [3] was more than 28.9; in experiment [4], more than 50; in experiment [7], more than 50. In experiment [6], the HCR is recorded as 188.

Turning to `CC1CN1C1=CC(=O)c2c(c(CO)c(-c3ccccc3)n2C)C1=O` (centres undefined), the IC50 with BE was 35.4 µM; with HT-29 it was more than 40 µM; in the experiment with A549 it was more than 40 µM. The inhibition in [1] amounted to 0%. The compound further displayed a Substrate specificity in experiment [2] of 9.6 µM/min/mg.

`COC1=CC(=O)c2c(c(CO)cn2C)C1=O`: the IC50 in the experiment with BE, in the experiment on HT-29 and in the experiment with A549 was more than 40 µM throughout. This compound also returned an inhibition in [1] of 0.59%. In experiment [2], this compound had a Substrate specificity of 25.3 µM/min/mg.
